Experimental data collected from several papers.
Lines come from different studies, so protocols differ.
CDK4: Cyclin-dependent kinase 4 (CDK4, Homo sapiens, UniProt P11802)
CDK4 with cyclin D1: Cyclin-dependent kinase 4, with cyclin D1 (CDK4, Homo sapiens, UniProt P11802)
CDK4 with cyclin D3: Cyclin-dependent kinase 4, with cyclin D3 (CDK4, Homo sapiens, UniProt P11802)

The remaining binding of `O=C(c1ccc(Nc2nccc(-c3cc4ccccc4s3)n2)cc1)N1CCC(N2CCCC2)CC1` is reported as 88% (CDK4; binding; competition with immobilised ligand; 1 µM).
`C=CC(=O)N1CCC(C(=O)NCC(=O)N2CCN(c3nc(-c4cnc(N)nc4C(F)F)nc(N4CCOCC4)n3)CC2)CC1` gave a remaining binding of 92% (CDK4; binding; competition with immobilised ligand; 1 µM).
For `CC(=O)c1c(NS(C)(=O)=O)c2cc(-c3ccc(Cl)cc3)c(-c3ccc(Cl)cc3Cl)nc2n(C)c1=O`, the remaining binding was 100% (CDK4 with cyclin D1; cell-free assay; competition with immobilised ligand; 1 µM).
The remaining binding of `O=C(c1ccc(Nc2ncc(Cl)c(-c3ccc(Cl)s3)n2)cc1)N1CCC(N2CCCC2)CC1` is reported as 0.9% (CDK4 with cyclin D3; binding; competition with immobilised ligand; 1 µM).
The remaining binding of `Cc1cnn2ncc(-c3ccnc(N(C)C)n3)c2c1` is reported as 95% (CDK4; binding; 1 µM).
The remaining binding of `Nc1ncc2c(n1)-c1c([nH]c3ccc(C#CC4CC4)cc13)CCCC2` is reported as 84% (CDK4; binding; competition with immobilised ligand; 1 µM).
`CCCOc1ccc([C@@H]2[C@@H](C(=O)O)[C@H](c3ccc4c(c3)OCO4)CN2CC(=O)Nc2c(CC)cccc2CC)cc1` gave a remaining binding of 84% (CDK4; cell-free assay; competition with immobilised ligand; 1 µM).
With `COc1ccnn2ncc(-c3ccnc(N(C)C)n3)c12` the remaining binding was 97% (CDK4 with cyclin D1; binding; 1 µM).
`Cc1c[nH]c2nccc(Oc3c(F)cc(Nc4cc(Cl)nc(N)n4)cc3F)c12` has a remaining binding of 67% (CDK4; cell-free assay; competition with immobilised ligand; 0.1 µM).
For `CNC(=O)[C@@H]1CC[C@@H](n2c(-c3ccc4cnccc4c3)nc3ccc(C(=O)NCc4cccc(C(N)=O)c4)cc32)C1`, the remaining binding was 100% (CDK4 with cyclin D1; binding; competition with immobilised ligand; 1 µM).
With `Cc1c(NC(=O)c2cc(C(N)=O)nc3cc(F)ccc23)c(C(F)(F)F)nn1Cc1ccc(C#N)cc1` the remaining binding was 81% (CDK4 with cyclin D3; cell-free assay; competition with immobilised ligand; 1 µM).
The remaining binding of `COc1ncc2cc3ccccc3nc2c1C#N` is reported as 74% (CDK4; cell-free assay; competition with immobilised ligand; 5 µM).
The remaining binding of `Cc1cnc(Nc2ccc(C(=O)N3CCC(N4CCCC4)CC3)cc2)nc1-c1cc2ccccc2s1` is reported as 2.7% (CDK4 with cyclin D3; binding; competition with immobilised ligand; 1 µM).
The remaining binding of `c1ccc(N2CCN(Cc3nc4ccccc4[nH]3)CC2)nc1` is reported as 100% (CDK4; binding; competition with immobilised ligand; 1 µM).
With `C[C@@H]1CCN(c2nccc(-c3cnn4ncccc34)n2)C1` the remaining binding was 76% (CDK4 with cyclin D3; binding; 1 µM).
`COc1cnc(Nc2cccc(S(N)(=O)=O)c2)nc1N1CCN(c2ccccc2)CC1` has a remaining binding of 78% (CDK4 with cyclin D1; binding; competition with immobilised ligand; 1 µM).
The remaining binding of `CN(C)c1nccc(-c2cnn3ncccc23)n1` is reported as 92% (CDK4; binding; 1 µM).
For `O=C(NC[C@@H]1[C@H]2CN(C(=O)OCc3cc(C(F)(F)F)cc(C(F)(F)F)c3)C[C@@H]12)c1ccc2[nH]nnc2c1`, the remaining binding was 100% (CDK4 with cyclin D1; cell-free assay; competition with immobilised ligand; 1 µM).
`c1cnn2ncc(-c3ccnc(N4CCC45COC5)n3)c2c1` gave a remaining binding of 68% (CDK4 with cyclin D3; binding; 1 µM).
The remaining binding of `O=C(Nc1c[nH]nc1C(=O)NC1CCNCC1)c1cc(F)cc(F)c1` is reported as 100% (CDK4; binding; competition with immobilised ligand; 1 µM).
